Measured values as given in ChEMBL document CHEMBL4251750, “Structural Insights of Benzenesulfonamide Analogues as NLRP3 Inflammasome Inhibitors: Design, Synthesis, and Biological Characterization” (J Med Chem, 2018).
Activity calls are given as the source filed them. The rule behind the calls is not given here.

Columns and labels:
[1] = biological target: T1, NACHT, LRR and PYD domains-containing protein 3 (Mus musculus, UniProt Q8R4B8); test: Inhibition of NLRP3 in mouse J774A.1 cells assessed as reduction in LPS-stimulated IL-1beta levels pre-incubated with LPS for 4.5 hrs followed by incubation for 30 mins in presence of ATP and measured after 30 mins by ELISA; type: cell-based
[2] = test system: Mus musculus; test: Cardioprotective activity in 30 mins coronary artery ligated I/R AMI ICR mouse model assessed as reduction in troponin-1 levels at 30 mg/kg, po measured at 24 hrs post surgery by ELISA; type: functional, organism-based
How it was run: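 ICR mice (8-12 weeks) under pentobarbital anaesthesia, intubated; left thoracotomy, pericardiectomy, proximal left coronary artery ligated 30 min then released. Compound or matched vehicle (0.1mL), n=6 per group.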

[3] = test system: Mus musculus; test: Cardioprotective activity in 30 mins coronary artery ligated I/R AMI ICR mouse model assessed as reduction in infract size at 30 mg/kg, po measured at 24 hrs post surgery by TTC-staining based assay; type: functional, organism-based
How it was run: (§1)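 ICR mice (8-12 weeks) were anesthetized with pentobarbital (50-70 mg/kg) and intubated, then underwent left thoracotomy and pericardiectomy. The proximal left coronary artery was ligated for 30 min or 75 min and released. Compound or vehicle was given at 0.1 mL, with n=6 per group. At 24 h after ischemia, viable myocardium was stained with TTC to measure infarct size.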

[4] = test system: Mus musculus; test: (§2) Cognition enhancement activity in double APP/PS1 transgenic Alzheimer's disease C57BL/6 mouse model assessed as decrease in latency to find goal platform at 100 mg/kg, ip administered as single daily dose at 5 times per week for first 1 week followed by oral administration as single daily dose at 5 times per week for next 7 weeks by Morris water maze test relative to control; type: functional, organism-based
How it was run: (§3)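 APP/PS1 female transgenic mice (B6C3-Tg APPswe/PSEN1dE9) and matching WT females, randomized at 7 months (WT vehicle n=4, treated n=6; Tg vehicle n=5, treated n=7). Daily i.p. (10% DMSO with PEG-100) for 5 days, then oral (2% DMSO in corn oil) once daily weekdays for 7 weeks. Afterwards tested by novel object recognition (discrimination index) and Morris water maze (4-day fixed-platform latency trials, then probe trial).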

[5] = test system: Mus musculus; test: Effect on cognition activity in wild type C57BL/6 mouse assessed as decrease in time spent in goal quadran at 100 mg/kg, ip administered as single daily dose at 5 times per week for first 1 week followed by oral administration as single daily dose at 5 times per week for next 7 weeks by Morris water maze test relative to control; type: ADME, organism-based; details: in vivo; how it was run: as §3
[6] = test system: Mus musculus; test: as §2, with “increase” for “decrease”, “time spent in” for “latency to find”, “quadran” for “platform”; type: functional, organism-based; how it was run: as §3
[7] = test system: Mus musculus; test: as §2, with “discrimination index” for “decrease in latency to find goal platform”, “novel object recognition” for “Morris water maze”; type: functional; how it was run: as §3
[8] = test system: Mus musculus; test: Cardioprotective activity in 75 mins coronary artery ligated I/R AMI ICR mouse model assessed as reduction in infract size at 30 mg/kg, po measured at 24 hrs post surgery by TTC-staining based assay; type: functional, organism-based; how it was run: as §1
[9] = biological target: T1, NACHT, LRR and PYD domains-containing protein 3; test: Inhibition of NLRP3 in mouse BMDM assessed as reduction in LPS-stimulated IL-1beta levels pre-incubated with LPS for 4.5 hrs followed by incubation for 30 mins in presence of ATP and measured after 30 mins by ELISA; type: cell-based
How it was run: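 J774A.1 cells (DMEM, 10% FBS; 1 × 10⁵/well, plated 24 h) or bone marrow derived macrophages primed with E. coli 0111:B4 LPS (final 1 µg/mL) for 4.5 h. Compound and ATP (5 mM) then added together for 30 min. Supernatant IL-1β by mouse ELISA.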

[10] = biological target: NACHT, LRR and PYD domains-containing protein 3 (Mus musculus) (UniProt Q8R4B8); test: Ratio of IC50 for LPS/ATP-induced NLRP3-mediated IL1beta release in mouse J774A.1 cells to IC50 for LPS/ATP-induced NLRP3-mediated IL1beta release in mouse BMDM; type: cell-based
[11] = test system: Mus musculus; test: In-vivo inhibition of NLRP3 inflammasome in C57BL/6 mouse assessed as reduction in LPS-induced IL-1beta levels at 0.5 mg/kg, ip pre-treated for 1 hr followed by LPS stimulation for 2.5 hrs by ELISA; type: functional, organism-based
How it was run: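 C57BL/6 mice dosed with compound or vehicle, then 1 h later given LPS 20 mg/kg i.p. (PBS control). Serum IL-1β measured by ELISA 2.5 h after LPS.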

T1 sequence (Q8R4B8 whole entry, the tested form may be a part): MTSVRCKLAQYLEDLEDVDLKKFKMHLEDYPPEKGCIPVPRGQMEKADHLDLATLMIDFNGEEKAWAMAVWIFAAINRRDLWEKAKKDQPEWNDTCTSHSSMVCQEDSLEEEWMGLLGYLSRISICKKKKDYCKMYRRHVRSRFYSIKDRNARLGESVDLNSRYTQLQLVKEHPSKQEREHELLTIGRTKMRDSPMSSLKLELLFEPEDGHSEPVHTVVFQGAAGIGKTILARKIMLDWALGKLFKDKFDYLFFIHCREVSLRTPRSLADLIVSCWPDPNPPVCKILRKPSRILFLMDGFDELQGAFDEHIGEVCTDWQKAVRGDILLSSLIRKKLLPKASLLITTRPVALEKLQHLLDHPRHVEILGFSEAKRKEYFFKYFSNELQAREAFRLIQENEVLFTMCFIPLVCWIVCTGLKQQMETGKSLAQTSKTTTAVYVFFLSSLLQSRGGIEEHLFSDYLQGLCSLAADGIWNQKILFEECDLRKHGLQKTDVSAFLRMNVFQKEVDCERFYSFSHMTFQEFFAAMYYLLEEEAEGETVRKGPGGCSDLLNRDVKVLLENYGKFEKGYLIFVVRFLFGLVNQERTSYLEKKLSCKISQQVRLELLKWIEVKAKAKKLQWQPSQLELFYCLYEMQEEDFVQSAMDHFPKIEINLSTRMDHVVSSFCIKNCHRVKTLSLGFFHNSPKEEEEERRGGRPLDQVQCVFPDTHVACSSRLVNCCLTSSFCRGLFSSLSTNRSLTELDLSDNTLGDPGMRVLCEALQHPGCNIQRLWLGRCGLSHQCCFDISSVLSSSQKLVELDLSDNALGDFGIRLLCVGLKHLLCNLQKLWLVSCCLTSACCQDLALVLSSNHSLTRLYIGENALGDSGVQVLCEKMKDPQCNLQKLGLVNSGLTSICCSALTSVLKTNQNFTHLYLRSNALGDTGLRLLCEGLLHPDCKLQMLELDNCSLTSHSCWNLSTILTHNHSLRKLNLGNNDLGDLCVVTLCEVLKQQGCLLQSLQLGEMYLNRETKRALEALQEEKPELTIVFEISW
Sequence of NACHT, LRR and PYD domains-containing protein 3 (Mus musculus) (Q8R4B8 whole entry, the tested form may be a part): as above

SMILES | IC50 [1] | also measured
CCN(CC)S(=O)(=O)c1ccc(CCNC(=O)c2cc(Cl)ccc2OC)cc1 | 2.01 µM | 
COc1ccc(Cl)cc1C(=O)NCCc1ccc(S(=O)(=O)NCc2ccc(C(F)(F)F)cc2)cc1 | 1.9 µM | 
CNS(=O)(=O)c1ccc(CCNC(=O)c2ccccc2)cc1 | 147 µM | 
CNS(=O)(=O)c1ccc(CCCCNC(=O)c2cc(Cl)ccc2OC)cc1 | 1.74 µM | 
COc1ccc(Cl)cc1C(=O)NCCc1ccc(S(=O)(=O)NCCc2ccccc2)cc1 | 0.81 µM | 
COc1ccc(Cl)cc1C(=O)NCCc1ccc(S(=O)(=O)NCc2ccc(O)cc2)cc1 | 0.63 µM | 
COc1ccc(Cl)cc1C(=O)NCCc1ccc(S(=O)(=O)NCc2ccccc2)cc1 | 1.31 µM | 
CNS(=O)(=O)c1ccc(CCNC(=O)c2c(Cl)cccc2OC)cc1 | 44.4 µM | 
COc1ccc(Cl)cc1C(=O)NCCc1ccc(S(=O)(=O)N2CCCCC2)cc1 | 5.01 µM | 
CCCN(CCC)S(=O)(=O)c1ccc(CCNC(=O)c2cc(Cl)ccc2OC)cc1 | 1.4 µM | 
CNS(=O)(=O)c1ccc(CCNC(=O)c2ccc(Cl)cc2OC)cc1 | 18 µM | 
CNS(=O)(=O)c1ccc(CCNC(=O)c2cc(Cl)ccc2O)cc1 | 10.5 µM | 
COc1ccc(Cl)cc1C(=O)NCCc1ccc(S(=O)(=O)Nc2ccccc2)cc1 | 2.08 µM | 
CNS(=O)(=O)c1ccc(CCNC(=O)c2cc(Cl)cc(OC)c2)cc1 | 5.83 µM | 
CNS(=O)(=O)c1ccc(CCNC(=O)c2cc(Cl)ccc2OC)cc1 |  | Activity [2]: Active; Activity [3]: Active; Activity [4]: Active; Activity [5]: Non-Toxic; Activity [6]: Active; Activity [7]: <50%; Activity [8]: Active
COc1ccc(Cl)cc1C(=O)NCCc1ccc(S(=O)(=O)N2CCNCC2)cc1 | 3.4 µM | 
CNS(=O)(=O)c1ccc(CCNC(=O)c2cccc(Cl)c2)cc1 | 13.4 µM | 
COc1ccc(Cl)cc1C(=O)NCCc1ccc(S(=O)(=O)NCc2ccc(Cl)cc2)cc1 | 1.5 µM | 
COc1ccc(Cl)cc1C(=O)NCCc1ccc(S(=O)(=O)N2CCOCC2)cc1 | 3.44 µM | 
CNS(=O)(=O)c1ccc(CCNC(=O)c2ccc(OC)c(Cl)c2)cc1 | 32.8 µM | 
CCCCN(CCCC)S(=O)(=O)c1ccc(CCNC(=O)c2cc(Cl)ccc2OC)cc1 | 0.55 µM | IC50 [9]: 0.12 µM; Ratio IC50 [10]: 4; inhibition [11]: Active
CNS(=O)(=O)c1ccc(CCNC(=O)c2cccc(Cl)c2OC)cc1 | 31.8 µM | 
COc1ccc(CNS(=O)(=O)c2ccc(CCNC(=O)c3cc(Cl)ccc3OC)cc2)cc1 | 0.42 µM | IC50 [9]: 0.36 µM; inhibition [11]: Active
CNS(=O)(=O)c1ccc(CCNC(=O)c2ccccc2OC)cc1 | 17.1 µM | 
CNS(=O)(=O)c1ccc(CCCNC(=O)c2cc(Cl)ccc2OC)cc1 | 2.03 µM | 
CCCNS(=O)(=O)c1ccc(CCNC(=O)c2cc(Cl)ccc2OC)cc1 | 1.64 µM | 
COc1ccc(Cl)cc1C(=O)NCCc1ccc(S(=O)(=O)N2CCCC2)cc1 | 3.53 µM | 
COc1ccc(Cl)cc1C(=O)NCCc1ccc(S(=O)(=O)N2CCC2)cc1 | 1.66 µM | 
CCCCNS(=O)(=O)c1ccc(CCNC(=O)c2cc(Cl)ccc2OC)cc1 | 0.97 µM | 
